From ChEMBL document CHEMBL2040768, “Synthesis, antimicrobial and cytotoxic activities of sulfone linked bis heterocycles” (Eur J Med Chem, 2012)
Calls of active or inactive are those of the source. The rule behind the calls is not given here.

How the values were obtained:
[1] = test system: Pseudomonas aeruginosa; experiment: Antibacterial activity against Pseudomonas aeruginosa at 100 ug/ml after 24 hrs by agar well diffusion method; assay type: functional; settings: for zone of inhibition at 100 µg/mL: read-out: DIZ
In short: (§1)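 Agar well diffusion. Nutrient plates swabbed with 24 h broth culture of the bacterium; 6 mm wells bored and loaded with DMSO solutions of compound (wells at 50 and 100 per well). Chloramphenicol positive control, DMSO negative control. Plates held 37 °C, 24 h; inhibition zone diameter (mm) measured, mean of duplicates.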

[2] = test system: A549; experiment: Cytotoxicity against human A549 cells up to 0.2 mM after 72 hrs by MTT assay
[3] = test system: Bacillus subtilis; experiment: Antibacterial activity against Bacillus subtilis at 100 ug/ml after 24 hrs by agar well diffusion method; assay type: functional; settings: for zone of inhibition at 100 µg/mL: read-out: DIZ; in short: as §1
[4] = test system: Pseudomonas aeruginosa; experiment: Antibacterial activity against Pseudomonas aeruginosa at 50 ug/ml after 24 hrs by agar well diffusion method; assay type: functional; settings: for zone of inhibition at 50 µg/mL: read-out: DIZ; in short: as §1
[5] = test system: Penicillium chrysogenum; experiment: Antifungal activity against Penicillium chrysogenum at 100 ug/ml after 48 hrs by agar well diffusion method; assay type: functional; settings: for zone of inhibition at 100 µg/mL: read-out: DIZ
In short: (§2)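 Fungal agar well diffusion. Plates swabbed with fungal culture, 6 mm wells filled with DMSO solutions of compound (50 and 100 per well). Ketoconazole positive and DMSO negative controls. Plates incubated 28 °C for 48 h; zone of inhibition diameter (mm) read, average of duplicates.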

[6] = test system: Staphylococcus aureus; experiment: Antibacterial activity against Staphylococcus aureus at 100 ug/ml after 24 hrs by agar well diffusion method; assay type: functional; settings: for zone of inhibition at 100 µg/mL: read-out: DIZ; in short: as §1
[7] = test system: Klebsiella pneumoniae; experiment: Antibacterial activity against Klebsiella pneumoniae at 50 ug/ml after 24 hrs by agar well diffusion method; assay type: functional; settings: for zone of inhibition at 50 µg/mL: read-out: DIZ; in short: as §1
[8] = test system: Bacillus subtilis; experiment: Antibacterial activity against Bacillus subtilis at 50 ug/ml after 24 hrs by agar well diffusion method; assay type: functional; settings: for zone of inhibition at 50 µg/mL: read-out: DIZ; in short: as §1
[9] = test system: Penicillium chrysogenum; experiment: Antifungal activity against Penicillium chrysogenum at 50 ug/ml after 48 hrs by agar well diffusion method; assay type: functional; settings: for zone of inhibition at 50 µg/mL: read-out: DIZ; in short: as §2
[10] = test system: Klebsiella pneumoniae; experiment: Antibacterial activity against Klebsiella pneumoniae at 100 ug/ml after 24 hrs by agar well diffusion method; assay type: functional; settings: for zone of inhibition at 100 µg/mL: read-out: DIZ; in short: as §1
[11] = test system: Aspergillus niger; experiment: Antifungal activity against Aspergillus niger at 50 ug/ml after 48 hrs by agar well diffusion method; assay type: functional; settings: for zone of inhibition at 50 µg/mL: read-out: DIZ; in short: as §2
[12] = test system: Staphylococcus aureus; experiment: Antibacterial activity against Staphylococcus aureus at 50 ug/ml after 24 hrs by agar well diffusion method; assay type: functional; settings: for zone of inhibition at 50 µg/mL: read-out: DIZ; in short: as §1
[13] = test system: Aspergillus niger; experiment: Antifungal activity against Aspergillus niger at 100 ug/ml after 48 hrs by agar well diffusion method; assay type: functional; settings: for zone of inhibition at 100 µg/mL: read-out: DIZ; in short: as §2

Cc1ccc(NS(=O)(=O)Cc2nnc(CS(=O)(=O)C3CNN=C3S(=O)(=O)c3ccc(C)cc3)n2N)cc1 (centres undefined)
zone of inhibition at 100 µg/mL [1]: 15 mm
Activity [2]: inactive
zone of inhibition at 100 µg/mL [3]: 18 mm
zone of inhibition at 50 µg/mL [4]: 12 mm
zone of inhibition at 100 µg/mL [5]: 18 mm
zone of inhibition at 100 µg/mL [6]: 15 mm
zone of inhibition at 50 µg/mL [7]: 18 mm
zone of inhibition at 50 µg/mL [8]: 16 mm
zone of inhibition at 50 µg/mL [9]: 15 mm
zone of inhibition at 100 µg/mL [10]: 20 mm
zone of inhibition at 50 µg/mL [11]: 13 mm
zone of inhibition at 50 µg/mL [12]: 13 mm
zone of inhibition at 100 µg/mL [13]: 16 mm

O=S(=O)(Cc1nnc(CS(=O)(=O)C2CNN=C2S(=O)(=O)c2ccccc2)o1)Nc1ccccc1 (centres undefined)
diameter of the inhibition zone (DIZ) [1]: inactive
Activity [2]: inactive
diameter of the inhibition zone (DIZ) [3]: inactive
diameter of the inhibition zone (DIZ) [4]: inactive
diameter of the inhibition zone (DIZ) [5]: inactive
diameter of the inhibition zone (DIZ) [6]: inactive
diameter of the inhibition zone (DIZ) [7]: inactive
diameter of the inhibition zone (DIZ) [8]: inactive
diameter of the inhibition zone (DIZ) [9]: inactive
diameter of the inhibition zone (DIZ) [10]: inactive
diameter of the inhibition zone (DIZ) [11]: inactive
diameter of the inhibition zone (DIZ) [12]: inactive
diameter of the inhibition zone (DIZ) [13]: inactive

Nn1c(CS(=O)(=O)Nc2ccc(Cl)cc2)nnc1CS(=O)(=O)C1CNN=C1S(=O)(=O)c1ccc(Cl)cc1 (centres undefined)
zone of inhibition at 100 µg/mL [1]: 24 mm
Activity [2]: inactive
zone of inhibition at 100 µg/mL [3]: 27 mm
zone of inhibition at 50 µg/mL [4]: 21 mm
zone of inhibition at 100 µg/mL [5]: 32 mm
zone of inhibition at 100 µg/mL [6]: 27 mm
zone of inhibition at 50 µg/mL [7]: 28 mm
zone of inhibition at 50 µg/mL [8]: 24 mm
zone of inhibition at 50 µg/mL [9]: 29 mm
zone of inhibition at 100 µg/mL [10]: 30 mm
zone of inhibition at 50 µg/mL [11]: 28 mm
zone of inhibition at 50 µg/mL [12]: 25 mm
zone of inhibition at 100 µg/mL [13]: 30 mm

Cc1ccc(NS(=O)(=O)Cc2nnc(CS(=O)(=O)/C=C/S(=O)(=O)c3ccc(C)cc3)o2)cc1
diameter of the inhibition zone (DIZ) [1]: inactive
Activity [2]: inactive
diameter of the inhibition zone (DIZ) [3]: inactive
diameter of the inhibition zone (DIZ) [4]: inactive
diameter of the inhibition zone (DIZ) [5]: inactive
diameter of the inhibition zone (DIZ) [6]: inactive
diameter of the inhibition zone (DIZ) [7]: inactive
diameter of the inhibition zone (DIZ) [8]: inactive
diameter of the inhibition zone (DIZ) [9]: inactive
diameter of the inhibition zone (DIZ) [10]: inactive
diameter of the inhibition zone (DIZ) [11]: inactive
diameter of the inhibition zone (DIZ) [12]: inactive
diameter of the inhibition zone (DIZ) [13]: inactive

O=S(=O)(/C=C/S(=O)(=O)c1ccccc1)Cc1nnc(CS(=O)(=O)Nc2ccccc2)o1
diameter of the inhibition zone (DIZ) [1]: inactive
Activity [2]: inactive
zone of inhibition at 100 µg/mL [3]: 14 mm
diameter of the inhibition zone (DIZ) [4]: inactive
diameter of the inhibition zone (DIZ) [5]: inactive
zone of inhibition at 100 µg/mL [6]: 13 mm
diameter of the inhibition zone (DIZ) [7]: inactive
zone of inhibition at 50 µg/mL [8]: 12 mm
diameter of the inhibition zone (DIZ) [9]: inactive
diameter of the inhibition zone (DIZ) [10]: inactive
diameter of the inhibition zone (DIZ) [11]: inactive
zone of inhibition at 50 µg/mL [12]: 10 mm
diameter of the inhibition zone (DIZ) [13]: inactive

Nn1c(CS(=O)(=O)Nc2ccccc2)nnc1CS(=O)(=O)c1c[nH]nc1S(=O)(=O)c1ccccc1
zone of inhibition at 100 µg/mL [1]: 17 mm
Activity [2]: inactive
zone of inhibition at 100 µg/mL [3]: 23 mm
zone of inhibition at 50 µg/mL [4]: 15 mm
zone of inhibition at 100 µg/mL [5]: 23 mm
zone of inhibition at 100 µg/mL [6]: 21 mm
zone of inhibition at 50 µg/mL [7]: 24 mm
zone of inhibition at 50 µg/mL [8]: 19 mm
zone of inhibition at 50 µg/mL [9]: 20 mm
zone of inhibition at 100 µg/mL [10]: 26 mm
zone of inhibition at 50 µg/mL [11]: 19 mm
zone of inhibition at 50 µg/mL [12]: 19 mm
zone of inhibition at 100 µg/mL [13]: 23 mm

O=S(=O)(Cc1nnc(CS(=O)(=O)c2c[nH]nc2S(=O)(=O)c2ccccc2)o1)Nc1ccccc1
zone of inhibition at 100 µg/mL [1]: 12 mm
Activity [2]: inactive
zone of inhibition at 100 µg/mL [3]: 15 mm
zone of inhibition at 50 µg/mL [4]: 10 mm
zone of inhibition at 100 µg/mL [5]: 15 mm
zone of inhibition at 100 µg/mL [6]: 12 mm
zone of inhibition at 50 µg/mL [7]: 15 mm
zone of inhibition at 50 µg/mL [8]: 13 mm
zone of inhibition at 50 µg/mL [9]: 12 mm
zone of inhibition at 100 µg/mL [10]: 17 mm
zone of inhibition at 50 µg/mL [11]: 10 mm
zone of inhibition at 50 µg/mL [12]: 10 mm
zone of inhibition at 100 µg/mL [13]: 13 mm

Cc1ccc(NS(=O)(=O)Cc2nnc(CS(=O)(=O)C3CNN=C3S(=O)(=O)c3ccc(C)cc3)o2)cc1 (centres undefined)
diameter of the inhibition zone (DIZ) [1]: inactive
Activity [2]: inactive
diameter of the inhibition zone (DIZ) [3]: inactive
diameter of the inhibition zone (DIZ) [4]: inactive
diameter of the inhibition zone (DIZ) [5]: inactive
diameter of the inhibition zone (DIZ) [6]: inactive
diameter of the inhibition zone (DIZ) [7]: inactive
diameter of the inhibition zone (DIZ) [8]: inactive
diameter of the inhibition zone (DIZ) [9]: inactive
diameter of the inhibition zone (DIZ) [10]: inactive
diameter of the inhibition zone (DIZ) [11]: inactive
diameter of the inhibition zone (DIZ) [12]: inactive
diameter of the inhibition zone (DIZ) [13]: inactive
